Measured values taken from ChEMBL document CHEMBL3588851, “Antiviral Matrine-Type Alkaloids from the Rhizomes of Sophora tonkinensis” (J Nat Prod, 2015).
The source made the active and inactive calls. The calls are words filed in the database; no cut-off is given here.

Columns and labels:
[1] = system: Influenza A virus; assay: Antiviral activity against influenza A virus (A/Hanfang/359/95(H3N2)) infected in MDCK cells assessed as inhibition of virus-induced cytopathogenic effect at maximal nontoxic concentration dosed 1 hr after viral adsorption; assay type: functional, organism-based
[2] = Cytotoxic activity against African green monkey Vero cells assessed as cytopathogenic effect incubated for 48 hrs; assay type: cell-based; conditions: chlorocebus sabaeus, read-out: TC50
In short: (§1)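 Cells plated in 96-well plates; after 24 h, monolayers exposed to various concentrations of compound for 48 h at 37 °C, 5% CO2. Toxicity monitored by cytopathogenic effect (CPE). Median toxic concentration (TC50) calculated by the Reed and Muench method.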

[3] = Selectivity index, ratio of TC50 for African green monkey Vero cells to IC50 for coxsackievirus B3 infected in African green monkey Vero cells; assay type: toxicity, cell-based; conditions: read-out: Selectivity Index
In short: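 SI = TC50/IC50. TC50 from 48 h CPE-monitored Vero toxicity, calculated by Reed and Muench. IC50 from Vero monolayers infected with 100 TCID50 CVB3, adsorbed 1 h at 37 °C, PBS-washed, then maintained in MEM + 2% FBS with compound at 37 °C.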

[4] = system: Coxsackievirus B3; assay: Antiviral activity against coxsackievirus B3 infected in African green monkey Vero cells assessed as inhibition of virus-induced cytopathogenic effect dosed 1 hr after viral adsorption; assay type: functional, organism-based; conditions: Enterovirus B
In short: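 Confluent Vero monolayers were infected with 100 TCID50 CVB3 and adsorbed for 1 h at 37 °C. They were then washed with PBS and kept at 37 °C in MEM plus 2% FBS, with or without a range of compound concentrations. Ribavirin served as positive control.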

[5] = system: Coxsackievirus B3; assay: Antiviral activity against coxsackievirus B3 infected in African green monkey Vero cells assessed as inhibition of virus-induced cytopathogenic effect at maximal nontoxic concentration dosed 1 hr after viral adsorption; assay type: functional, organism-based
In short: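 Confluent Vero monolayers in 96-well plates infected with 100 TCID50 CVB3. After 1 h adsorption at 37 °C, cells washed with PBS. Then incubated at 37 °C in maintenance medium (MEM + 2% FBS) with or without compound, tested at its maximal nontoxic concentration.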

[6] = Selectivity index, ratio of TC50 for […] MDCK cells to IC50 for influenza A virus (A/Hanfang/359/95(H3N2)); assay type: toxicity, cell-based; conditions: read-out: Selectivity Index
In short: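 SI is TC50/IC50. TC50: MDCK cells were plated for 24 h, then exposed to graded compound concentrations for 48 h at 37 °C in 5% CO2, scored by CPE, and calculated by Reed–Muench. IC50 came from the H3N2-infected MDCK assay, with 1 h adsorption and then compound in MEM plus 2% FBS.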

[7] = system: Influenza A virus; assay: Antiviral activity against influenza A virus (A/Hanfang/359/95(H3N2)) infected in MDCK cells assessed as inhibition of virus-induced cytopathogenic effect dosed 1 hr after viral adsorption; assay type: functional, organism-based
[8] = Cytotoxic activity against MDCK cells assessed as cytopathogenic effect incubated for 48 hrs; assay type: cell-based, Canis lupus familiaris; conditions: dog, read-out: TC50; in short: as §1
[9] = system: Coxsackievirus B3; assay: Antiviral activity against coxsackievirus B3 infected in African green monkey Vero cells assessed as inhibition of virus-induced cytopathogenic effect dosed 1 hr after viral adsorption relative to ribavirin; assay type: functional

| Structure (SMILES) | inhibition [1] | inhibition [5] | selectivity ratio [6] | IC50 [7] [µM] | further results |
| --- | --- | --- | --- | --- | --- |
| O=C1[C@@H](O)CC[C@@H]2[C@H]3CCCN4CCC[C@@H](CN12)[C@@H]34 | inactive | – | – | – | CC50 at 48 h [2]: 757 µM; selectivity ratio [3]: 4.1; IC50 [4]: 184 µM |
| O=C1CCC[C@@H]2[C@H]3CCC[N+]4([O-])CCC[C@@](O)(CN12)[C@@H]34 (some centres not stated) | inactive | inactive | – | – | – |
| O=C1C=CC[C@@H]2[C@H]3CCCN4CCC[C@@](O)(CN12)[C@@H]34 | – | inactive | > 1.7 | 440 | CC50 at 48 h [8]: > 762 µM |
| O=C1C=C[C@@H](O)[C@@H]2[C@H]3CCC[N+]4([O-])CCC[C@@H](CN12)[C@@H]34 (some centres not stated) | inactive | – | – | – | CC50 at 48 h [2]: 115 µM; selectivity ratio [3]: 4.3; Ratio IC50 [9]: 45; IC50 [4]: 26.6 µM |
| O=C1[C@@H](O)CC[C@@H]2[C@H]3CCC[N+]4([O-])CCC[C@@H](CN12)[C@@H]34 (some centres not stated) | inactive | inactive | – | – | – |
| O=C1CCC[C@@H]2[C@H]3CCCN4CCC[C@@](O)(CN12)[C@@H]34 | inactive | – | – | – | CC50 at 48 h [2]: > 757 µM; selectivity ratio [3]: > 3; IC50 [4]: 252 µM |
| NC(=O)c1ncn([C@@H]2O[C@H](CO)[C@@H](O)[C@H]2O)n1 [RIBAVIRIN] | – | – | 813 | – | selectivity ratio [3]: 6.8; IC50 [4]: 1200 µM |
| O=C1CC=C[C@@H]2[C@H]3CCCN4CCC[C@@](O)(CN12)[C@@H]34 | inactive | inactive | – | – | – |
| O=C1C=CC[C@@H]2[C@H]3C[C@H](O)CN4CCC[C@@H](CN12)[C@@H]34 | inactive | – | – | – | CC50 at 48 h [2]: > 762 µM; selectivity ratio [3]: > 3.9; IC50 [4]: 197 µM |
| O=C1C=C[C@@H](O)[C@@H]2[C@H]3CCCN4CCC[C@@H](CN12)[C@@H]34 | – | inactive | > 3.1 | 242 | CC50 at 48 h [8]: > 762 µM |
| O=c1cccc2n1C[C@@H]1CCCN3CCC[C@H]2[C@H]13 | – | inactive | 4.3 | 63.1 | CC50 at 48 h [8]: 273 µM |
| O=C1CCC[C@@H]2[C@H]3C[C@H](O)CN4CCC[C@@H](CN12)[C@@H]34 | inactive | inactive | – | – | – |
| O=C1C=CC[C@@H]2[C@H]3CCC[N+]4([O-])CCC[C@@H](CN12)[C@@H]34 (some centres not stated) [OXYSOPHOCARPINE] | – | inactive | > 1.9 | 403 | CC50 at 48 h [8]: > 762 µM |
| O=C1CCC[C@@H]2[C@H]3CCCN4CCC[C@@H](CN12)[C@@H]34 | inactive | inactive | – | – | – |
| O=C1CCC[C@@H]2[C@H]3CCC[N+]4([O-])CCC[C@@H](CN12)[C@@H]34 (some centres not stated) | inactive | inactive | – | – | – |
| O=C1C=CC[C@@H]2[C@H]3CCC[N+]4([O-])CCC[C@@](O)(CN12)[C@@H]34 (some centres not stated) | – | inactive | – | – | – |
| O=C1C=CC[C@@H]2[C@H]3CCCN4CCC[C@@H](CN12)[C@@H]34 | inactive | inactive | – | – | – |
| O=C1C=C[C@H](O)[C@@H]2[C@H]3CCCN4CCC[C@@H](CN12)[C@@H]34 | – | inactive | 5.7 | 84.7 | CC50 at 48 h [8]: 479 µM |
| CCOC(=O)C1=C[C@@H](OC(CC)CC)[C@H](NC(C)=O)[C@@H](N)C1 [OSELTAMIVIR] | – | – | 2870 | 1.07 | – |
